Sampled rows, rich in hits. Any-hit rate of the full collection: about 3.5%.
RGS4 pot: RGS4 potentiation or activation | HEK293 M3R/inducible RGS4, carbachol calcium flux Fluo4; active compounds read low | B-score at 10 µM | 310,000 compounds, 0.92% hits | AID 463111;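 active = B-score of the integrated calcium signal more than 4 SD below the library mean, with starting fluorescence not abnormally high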;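 also: negative B-score means reduced calcium response which marks RGS4 activation or potentiation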
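Test system: HEK293 cells with stable M3R and inducible RGS4; also added: carbachol at ECmax as muscarinic agonist stimulus; schedule: dye loading 30 min 37 °C, buffer rest 30 min RT; technique: kinetic calcium fluorescence imaging with Fluo4-AM dye, 2 µM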
RGS4 block: human RGS4 inhibition; HEK293 M3R/RGS4 inducible, Fluo-4 calcium flux; active compounds read high; triggered by carbachol at its EC20; B-score at 10 µM; 310,000 compounds, 0.45% hits;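 active = B-score, a plate-corrected calcium signal, over three deviations above library mean, with baseline fluorescence within five deviations of library mean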;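 also: RGS4 expression induced by doxycycline in cells with stable M3 receptor; B-score is computed from the integrated fluorescence ratio over baseline after carbachol; higher B-score means a larger calcium signal and so more RGS4 inhibition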
Target sequence (P49798 whole entry, looked up): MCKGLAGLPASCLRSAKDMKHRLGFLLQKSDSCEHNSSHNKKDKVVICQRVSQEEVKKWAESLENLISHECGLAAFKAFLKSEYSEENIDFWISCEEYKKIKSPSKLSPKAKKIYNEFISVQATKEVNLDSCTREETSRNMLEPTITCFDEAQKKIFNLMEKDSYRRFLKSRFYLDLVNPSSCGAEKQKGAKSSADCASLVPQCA
MrgX1 antagonist: human MrgX1 receptor antagonism, primary screen | Q96LB2 | MRGX1-HEK293 calcium flux, Fluo-4, BAM8-22 antagonism; active compounds read low | B-score at 10 µM | 310,000 compounds, 1.3% hits | AID 588676;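 active = calcium-response B-score plate-corrected more than 3 library SD below zero, starting fluorescence within 5 deviations, no agonist response on first addition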;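 also: peak minus trough fluorescence over baseline after final BAM8-22 challenge near maximal dose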
Target sequence (Q96LB2 whole entry, looked up): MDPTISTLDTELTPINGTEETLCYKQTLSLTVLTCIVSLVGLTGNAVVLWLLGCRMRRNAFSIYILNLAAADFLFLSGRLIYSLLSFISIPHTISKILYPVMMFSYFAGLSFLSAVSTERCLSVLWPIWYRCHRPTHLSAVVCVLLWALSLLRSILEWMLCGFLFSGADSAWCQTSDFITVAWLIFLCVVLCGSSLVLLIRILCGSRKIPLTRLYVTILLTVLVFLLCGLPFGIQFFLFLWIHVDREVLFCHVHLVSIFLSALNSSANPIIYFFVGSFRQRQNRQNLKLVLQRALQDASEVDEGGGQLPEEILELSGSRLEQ
MrgX1 allo act: human MrgX1 positive allosteric modulation, primary screen | MrgX1-HEK293, Fluo-4 calcium flux, FDSS; active compounds read high | B-score at 10 µM | 310,000 compounds, 0.63% hits | AID 588675;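 active = plate-corrected calcium response at least 3 library SD above typical, normal starting fluorescence, not activating the receptor alone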;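 also: compound read alongside a low EC10 to EC30 dose of BAM8-22 agonist; peak minus trough fluorescence over baseline measured at the second addition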
MrgX1 ag: human MrgX1 receptor agonism, primary screen; Q96LB2; MrgX1-HEK293 cells, Fluo-4 calcium fluorescence, agonist mode; active compounds read high; B-score at 10 µM; 310,000 compounds, 0.44% hits; AID 588627;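 active = calcium response B-score plate-corrected fluorescence ratio at least 3 library SD, with starting fluorescence B-score inside 5 SD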
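Material: MrgX1-expressing HEK293 cells; input: 15,000 cells per well; doses: test compound given as first of three sequential additions; schedule: overnight plating before 1 h dye loading; technique: Fluo-4 NW calcium-flux fluorescence, kinetic read; evaluation: baseline-normalised fluorescence change ratio, B-scored; control set: plate-wise positive and negative controls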
* = called active by the depositor; i = inactive; x = not tested or not shown.

SMILES	RGS4 pot	RGS4 block	MrgX1 antagonist	MrgX1 allo act	MrgX1 ag
CN1CCN(c2ccccc2/C=C2/C(=O)Nc3ccccc32)CC1	-8.5*	i	i	i	i
CC(C)[C@H](NC(=O)c1nn(Cc2ccccc2)c(=O)c2ccccc12)C(=O)O	i	i	i	i	i
O=C(Oc1ccc(Br)cc1C(=S)N1CCOCC1)c1ccc([N+](=O)[O-])cc1[N+](=O)[O-]	-7.5*	i	i	i	i
N#Cc1ccc(NC(=O)CNc2cc(S(=O)(=O)N3CCOCC3)ccc2NCC2CCCO2)cc1 (stereo not given)	i	i	i	6.6*	i
CCCCN(C(=O)C(C)Oc1cccc(Cl)c1)c1c(N)n(CCC)c(=O)[nH]c1=O (stereo not given)	i	i	-5.1*	i	i
O=C(NC1CCCCC1)c1cc(S(=O)(=O)N2CCOCC2)c(Cl)cc1Cl	i	i	i	i	i
C#Cc1ccc([C@@H]2C=C(C(=O)N3CCOCC3)O[C@H](OCC)[C@H]2CCCO)cc1	i	i	i	i	i
Cc1ccc(C)c(NC(=S)NC(NC(=O)N(C)C)C(Cl)(Cl)Cl)c1 (stereo not given)	i	i	i	i	i
CCC(C)NCCCCOc1cc(C)cc(C(C)C)c1 (stereo not given)	-7.3*	i	i	i	i
CCN(CC)CCSc1nc(O)c(-c2ccccc2)c(=O)n1-c1ccccc1	i	i	i	i	i
O=C(COc1cccc2ccccc12)NNC(=O)c1cccs1	i	i	i	i	i
Cc1ccc(/C=N/NC(=O)Cc2cccn2C)s1	i	i	i	6.5*	i
CCCn1c(C(=O)OC)cc2c1ccn2-c1ccc(F)cc1	i	i	i	i	i
CCN(CC)CCOC(=O)c1ccccc1Br	i	i	i	i	i
O=C(NC(C(=O)c1ccccc1)N1CCOCC1)c1ccccc1 (stereo not given)	i	i	i	i	i
CN(CC1CCCO1)S(=O)(=O)c1ccc(C(=O)Nc2nnc(-c3ccccc3)o2)cc1 (stereo not given)	i	i	i	i	i
Cc1c2cnn(CC(=O)NCCN3CCOCC3)c(=O)c2c(C)n1Cc1ccc(F)cc1	i	i	-5.8*	i	i
CCSc1cc(N2CCCC2)nc(-c2ccccc2)n1	i	i	i	i	i
CC1CN(C(=O)/C=C/c2ccc(SC(F)F)cc2)CC(C)O1 (stereo not given)	i	i	i	i	i
COC(=O)c1sccc1NC(=S)N1CCC(C(N)=O)CC1	i	i	i	i	i
c1coc(C2Nc3cccc4cccc(c34)N2)c1	i	7.2*	i	i	i
CCC(C)(C)NC(=O)C(c1ccco1)N(C(=O)Cn1nnc2ccccc21)c1ccc2c(c1)OCO2 (stereo not given)	i	i	i	8.9*	i
CCCc1cc(C(=O)Nc2ccc(OC)cc2[N+](=O)[O-])cs1	i	i	x	x	x
COc1ccc(C)cc1Nc1nc(N)c2cc(OC)c(OC)cc2n1	i	i	-4.5*	i	i
CC(NS(=O)(=O)/C=C/c1ccccc1)c1ccccc1 (stereo not given)	i	i	i	i	i
SMILES	RGS4 pot	RGS4 block	MrgX1 antagonist	MrgX1 allo act	MrgX1 ag
CC1Sc2ccc(S(=O)(=O)CCC(=O)NCc3cccs3)cc2NC1=O (stereo not given)	i	i	i	i	i
COC(=O)C1CCN(C(=O)COC(=O)CSc2ccc(C(N)=O)cc2[N+](=O)[O-])CC1	i	i	-6.4*	i	i
COc1ccccc1NC(=O)N1C2CCCC1CC(NC(=O)c1ccccc1)C2 (stereo not given)	i	i	i	i	i
CCCC1=NN2C(=N)/C(=C\c3ccc(OCCOc4ccc(NC(C)=O)cc4)c(OC)c3)C(=O)N=C2S1	i	i	i	15*	i
COc1cc(C(=O)NCCCOC(C)C)ccc1OC1CCN(C(C)=O)CC1	i	i	i	i	i
O=c1c2ccccc2nc(-c2ccc(Cl)c(Cl)c2)n1O	i	i	i	i	35*
Cc1cc(C)cc(NC(=O)C(OC(=O)c2ccc([N+](=O)[O-])o2)c2ccccc2)c1 (stereo not given)	i	i	-6.6*	i	i
Cc1cc(OCC(=O)Nc2ccc(N3CCN(C(=O)c4ccco4)CC3)cc2)cc(C)c1Cl	i	i	i	i	i
CS(=O)(=O)c1ccc2c(c1)sc1nc(=O)c(/C=C3/C=CC(=O)C(O)=C3)c(N)n12	i	i	i	28*	i
O=C(CSc1nc2ccccc2c(=O)n1-c1ccc(F)cc1F)Nc1ccc(N2CCOCC2)cc1	i	i	i	i	i
Cc1ccc(C(=O)NC(=S)NNC(=O)c2ccc([N+](=O)[O-])cc2)cc1	i	i	i	i	40*
C=CCNc1nc2c(c(=O)[nH]c(=O)n2C)n1CCOc1ccccc1	i	i	i	i	i
CCCc1nc2ccccc2c(=O)n1NC(=O)c1c(O)c2ccccc2n(C)c1=O	i	i	i	10*	i
Cc1ccc(NC(=O)CN(C)C(=O)COC(=O)CNS(=O)(=O)c2ccc(Br)cc2Cl)cc1	i	i	i	i	59*
O=C(NCc1ccccc1)c1cccc(COc2ccc(Cl)cc2)c1	i	i	i	i	i
Cc1cc(Br)ccc1OCC(=O)NC1CCCC1	i	i	i	i	i
CCO/C([O-])=N/c1sn[n+](C)c1C	i	i	-5.3*	i	i
CC1CCCC(C)N1/N=C/c1ccc(C#N)cc1 (stereo not given)	i	i	i	8.4*	i
COC(=O)c1c(C)[nH]c(C(=O)C(C)Sc2nnc(-c3cc(OC)c(OC)c(OC)c3)o2)c1C (stereo not given)	i	i	i	i	i
Cc1ccc2c(c1)N(C)/C(=C/c1cccc[n+]1C)S2	-7.3*	i	-7.2*	i	i
O=C(COC(=O)c1ccc2c(c1)S(=O)(=O)N=C1CCCCCN12)NCCc1ccc(F)cc1	i	i	i	i	i
O=S1(=O)c2ccccc2N=NN1Cc1ccc(Cl)c(Cl)c1	i	i	i	i	29*
CN1CCC(=C(c2ccccc2)c2ccc(Br)cc2)CC1	-7.7*	i	i	i	i
CC1(c2ccccc2)NC(=O)N(CC(=O)Nc2ccc3c(c2)OCO3)C1=O (stereo not given)	i	i	i	i	i
CCCCCCSc1cc(-c2nc3cnccn3c2NCc2ccccc2)ccc1OC	-9.7*	i	i	i	i
COC(=O)c1[nH]c2cccc(OC)c2c1NC(=O)C(C)N1CCC(C)CC1 (stereo not given)	i	i	i	i	i

Compound activity deposited in PubChem by Johns Hopkins Ion Channel Center.
